Measured values: ChEMBL document CHEMBL1147094, “Novel in vivo model for the study of human immunodeficiency virus type 1 transcription inhibitors: evaluation of new 6-desfluoroquinolone derivatives” (Antimicrob Agents Chemother, 2007)
In brackets after ≈: the same amount, converted by molar mass. Activity calls are given as the source filed them. The calls are words filed in the database; no cut-off is given here.

Experiments:
[1] = tested on: Human immunodeficiency virus 1; test: Antiviral activity against human PMA-stimulated HIV1 expression in latently HIV1 infected OM10.1 cells assessed as inhibition of viral p24 production; type: functional, organism-based
[2] = tested on: Human immunodeficiency virus 1; test: Antiviral activity against human TNF-alpha stimulated HIV1 expression in latently HIV1 infected U1 cells assessed as decrease in mRNA production; type: functional, organism-based
[3] = tested on: Human immunodeficiency virus 1; test: Antiviral activity against PMA stimulated HIV1 expression in latently HIV1 infected OM10.1 cells assessed as inhibition of viral mRNA production; type: functional, organism-based
[4] = Selectivity index, CC50 for OM10.1 cells to EC50 for HIV1 infected OM10.1 cells; type: functional
Summary of the method: (§1)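 OM-10.1 cells at 500,000 cells/ml were exposed to compound for 2 h, then stimulated with 1 ng/ml hTNF-α or 0.02 µM PMA for 2 days at 37°C. Viability was read by MTT staining. The selectivity index is CC50 from MTT divided by EC50 from p24 ELISA run in the same cultures.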

[5] = tested on: Human immunodeficiency virus 1; test: Antiviral activity against human TNF alpha-stimulated HIV1 expression in latently HIV1 infected U1 cells assessed as inhibition of viral p24 production; type: functional, organism-based
[6] = tested on: Human immunodeficiency virus 1; test: Antiviral activity against human PMA-stimulated HIV1 expression in latently HIV1 infected U1 cells assessed as inhibition of viral p24 production; type: functional, organism-based
[7] = tested on: Human immunodeficiency virus 1; test: Antiviral activity against human TNF-alpha stimulated HIV1 expression in latently HIV1 infected OM10.1 cells assessed as inhibition of viral mRNA production; type: functional, organism-based
[8] = tested on: Human immunodeficiency virus 1; test: Antiviral activity against HIV1 BaL chronically infected human M/M cells; type: functional, organism-based; conditions: Human immunodeficiency virus 1, BaL
[9] = tested on: Human immunodeficiency virus 1; test: Antiviral activity against latently HIV1 infected U1 cells assessed as inhibition of viral p24 antigen production; type: functional, organism-based
[10] = tested on: Human immunodeficiency virus 1; test: Inhibition of viral reactivation in SCID mouse inoculated with HIV1 infected OM10.1 cells at 50 mg/kg, ip for 3 days prior to hTNF alpha administration assessed as viral loads after 18 hrs; type: functional, organism-based; set-up: dose 50 mg/kg
[11] = tested on: Human immunodeficiency virus 1; test: Antiviral activity against HIV1 BaL acutely infected human M/M cells; type: functional, organism-based; conditions: Human immunodeficiency virus 1, BaL
[12] = tested on: Human immunodeficiency virus 1; test: Antiviral activity against latently HIV1 infected OM10.1 cells assessed as inhibition of viral p24 antigen production; type: functional, organism-based
[13] = Cytotoxicity against latently HIV1 infected OM10.1 cells by MTT method; type: cell-based; conditions: human, OM10.1 cells latently infected with HIV-1; summary of the method: as §1
[14] = tested on: Human immunodeficiency virus 1; test: Antiviral activity against human TNF alpha-stimulated HIV1 expression in latently HIV1 infected OM10.1 cells assessed as inhibition of viral p24 production; type: functional, organism-based
[15] = tested on: Human immunodeficiency virus 1; test: Antiviral activity against human PMA stimulated HIV1 expression in latently HIV1 infected U1 cells assessed as decrease in mRNA production; type: functional, organism-based

**Q.** For `Cn1cc(C(=O)O)c(=O)c2ccc(N3CCN(c4cccc(C(F)(F)F)c4)CC3)cc21`, which EC50 [1] is on record?
**A.** 0.039 µg/mL (≈ 0.0904 µM)

**Q.** And the Activity [2]?
**A.** Dose-dependent effect

**Q.** What about the IC50 [3] of the same molecule?
**A.** 0.032 µg/mL (≈ 0.0742 µM)

**Q.** And the “Ratio CC50/EC50” value [4]?
**A.** 125

**Q.** What about the Activity [5] of the same molecule?
**A.** Dose-dependent effect

**Q.** And the Activity [6]?
**A.** Dose-dependent effect

**Q.** And the IC50 [7]?
**A.** 0.067 µg/mL (≈ 0.155 µM)

**Q.** And the EC50 [8]?
**A.** 0.05 µg/mL (≈ 0.116 µM)

**Q.** What about the EC90 [8] of the same molecule?
**A.** 1 µg/mL (≈ 2.32 µM)

**Q.** And the Activity [9]?
**A.** Dose-dependent effect

**Q.** What about the Activity [10] of the same molecule?
**A.** Active

**Q.** And the EC50 [11]?
**A.** 0.05 µg/mL (≈ 0.116 µM)

**Q.** What about the EC90 [11] of the same molecule?
**A.** 1 µg/mL (≈ 2.32 µM)

**Q.** What about the Activity [12] of the same molecule?
**A.** Dose-dependent effect

**Q.** What about the CC50 [13] of the same molecule?
**A.** 5 µg/mL (≈ 11.6 µM)

**Q.** What about the EC50 [14] of the same molecule?
**A.** 0.054 µg/mL (≈ 0.125 µM)

**Q.** What about the Activity [15] of the same molecule?
**A.** Dose-dependent effect

**Q.** For `Cn1cc(C(=O)O)c(=O)c2ccc(N3CCN(c4nc5ccccc5s4)CC3)cc21`, which EC50 [1] is on record?
**A.** 0.04 µg/mL (≈ 0.0951 µM)

**Q.** What about the Activity [2] of the same molecule?
**A.** Dose-dependent effect

**Q.** And the IC50 [3]?
**A.** 0.04 µg/mL (≈ 0.0951 µM)

**Q.** And the “Ratio CC50/EC50” value [4]?
**A.** 125

**Q.** What about the Activity [5] of the same molecule?
**A.** Dose-dependent effect

**Q.** What about the Activity [6] of the same molecule?
**A.** Dose-dependent effect

**Q.** What about the IC50 [7] of the same molecule?
**A.** 0.06 µg/mL (≈ 0.143 µM)

**Q.** What about the EC50 [8] of the same molecule?
**A.** 0.011 µg/mL (≈ 0.0262 µM)

**Q.** What about the EC90 [8] of the same molecule?
**A.** 0.16 µg/mL (≈ 0.381 µM)

**Q.** And the Activity [9]?
**A.** Dose-dependent effect

**Q.** What about the Activity [10] of the same molecule?
**A.** Active

**Q.** And the EC50 [11]?
**A.** 0.025 µg/mL (≈ 0.0595 µM)

**Q.** And the EC90 [11]?
**A.** 0.2 µg/mL (≈ 0.476 µM)

**Q.** And the Activity [12]?
**A.** Dose-dependent effect

**Q.** And the CC50 [13]?
**A.** 5 µg/mL (≈ 11.9 µM)

**Q.** What about the EC50 [14] of the same molecule?
**A.** 0.045 µg/mL (≈ 0.107 µM)

**Q.** What about the Activity [15] of the same molecule?
**A.** Dose-dependent effect
